# Results pooled from the literature.
# Protocols differ between the studies behind these lines.
# Effect on: cell growth or viability
SMILES,cell line,method,time,IC50
CC1CCC(C(C)C)C(OC2=C(Cl)C(=O)c3ccccc3C2=O)C1 (stereo not drawn),SK-BR-3,MTT,24 h,4 µg/mL
COc1ccc(-n2cc(CNC(=O)[C@@]3(C)[C@H](O)CC[C@@]4(C)[C@H]3CC[C@]3(C)[C@@H]4C(=O)C=C4[C@@H]5[C@@H](C)[C@H](C)CC[C@]5(C)CC[C@]43C)nn2)cc1,HDF,MTT,24 h,109000 nM
COc1ccc(NC(=S)N/N=C/c2cccc3cc4ccccc4nc23)cc1,SK-BR-3,MTT,48 h,> 50000 nM
CC(C)C[C@H](NC(=O)[C@H](Cc1ccccc1)NC(=O)c1cnccn1)B(O)O,MP41,ATP luminescence,72 h,4.34 nM
CCCNC(=S)N/N=C/c1cccc2cc3ccccc3nc12,SK-BR-3,MTT,48 h,> 50000 nM
C/C(=N/NC(=O)c1cn(-c2ccccc2)nc1-c1ccc(C)cc1)c1c(O)cc(C)oc1=O,Vero,MTT,48 h,216000 nM
CO[C@H]1[C@H](O[C@H]([C@H]2O[C@@H](n3ccc(=O)[nH]c3=O)[C@H](O)[C@@H]2O)[C@H](NCCCNC(=O)[C@@H](NC(=O)[C@@H](NC(=O)N[C@H](C(=O)O)C(C)C)[C@@H]2CCN=C(N)N2)[C@@H](O)C(C)C)C(=O)O)O[C@H](CN)[C@H]1O,SK-BR-3,WST-1,,> 35000 nM
C[C@H]1COCCN1c1nc(N2CCOC[C@@H]2C)c2ccc(-c3cccc(C(=O)NCCOCCOCCOCCONC(=O)c4ccc(F)c(F)c4Nc4ccc(I)cc4F)c3)nc2n1,D54,WST-1,72 h,22800 nM
COc1cc(C(=O)c2nc(-c3ccc4cc[nH]c4c3)c[nH]2)cc(OC)c1OC,M14,MTS,72 h,14.3 nM
O=[N+]([O-])c1ccc(NC(=S)N/N=C/c2cccc3cc4ccccc4nc23)cc1,SK-BR-3,MTT,48 h,> 50000 nM
C[C@H]1[C@H](C)CC[C@]2(C)CC[C@]3(C)C(=CC(=O)[C@@H]4[C@@]5(C)CC[C@@H](O)[C@](C)(C(=O)NCc6cn(-c7ccc(Cl)cc7)nn6)[C@@H]5CC[C@]43C)[C@H]12,HDF,MTT,24 h,191000 nM
COc1cc(C(=O)c2nc(-c3ccncc3)c[nH]2)cc(OC)c1OC,M14,MTS,72 h,> 1000 nM
O=c1cc(OCc2cc(-c3ccc(Cl)cc3Cl)no2)c2ccccc2o1,HL-60,MTS,72 h,> 100000 nM
COc1cccc(NC(=S)N/N=C/c2cccc3cc4ccccc4nc23)c1,SK-BR-3,MTT,48 h,> 50000 nM
c1ccc(Oc2ccc(Nc3c4c(nc5ccccc35)CCC4)cc2)cc1,RAW264.7,resazurin,72 h,40800 nM
C[C@H]1[C@H](C)CC[C@]2(C)CC[C@]3(C)C(=CC(=O)[C@@H]4[C@@]5(C)CC[C@@H](O)[C@](C)(C(=O)NCc6cn(-c7ccccc7C(F)(F)F)nn6)[C@@H]5CC[C@]43C)[C@H]12,HDF,MTT,24 h,103000 nM
FC(F)(F)c1cc(OCc2cc(-c3ccccn3)no2)c2ccccc2n1,HL-60,MTS,72 h,> 100000 nM
COc1cccc2c1C(=O)c1c(O)c3c(c(O)c1C2=O)C[C@@](O)(C(=O)CO)C[C@@H]3O[C@H]1C[C@H](N)[C@H](O)[C@H](C)O1,CHO-K1,ATP luminescence,72 h,340 nM
Cc1sc2c(c1C)C(c1ccc(Cl)cc1)=N[C@@H](CC(=O)NCCCCNC(=O)COc1cccc3c1C(=O)N(C1CCC(=O)NC1=O)C3=O)c1nnc(C)n1-2 (stereo partly drawn),SK-BR-3,CCK-8,72 h,> 10000 nM
Nc1ccccc1NC(=O)c1ccc(Cn2cnc3c(Nc4ccc(Cl)cc4)ncnc32)cc1,HL-60,MTT,72 h,1110 nM
Cc1noc2c1-c1ccc(-c3cnn(C)c3)cc1C(c1ccc(Cl)cc1)=N[C@H]2CC(N)=O,MP41,ATP luminescence,72 h,376 nM
FC(F)(F)c1ccc(-c2cc(COc3cc(C(F)(F)F)nc4ccccc34)on2)cc1,HL-60,MTS,72 h,> 100000 nM
O=C(NO)c1ccc(Cn2cnc3c(Nc4cccc([N+](=O)[O-])c4)ncnc32)cc1,U-266,MTT,72 h,310 nM
COc1cc(C(=O)c2nc(-c3cccc4[nH]ccc34)c(C)[nH]2)cc(OC)c1OC,M14,MTS,72 h,17.2 nM
N/C(=N\O)c1ccc(-c2cc(CNc3cccc4cccnc34)on2)cc1,HL-60,MTS,72 h,2800 nM
O=[N+]([O-])c1ccc(Sc2cccc[n+]2[O-])c2nonc12,MP41,ATP luminescence,72 h,2590 nM
O=C(NO)c1ccc(Cn2cnc3c(Nc4ccc(Br)cc4F)ncnc32)cc1,U-266,MTT,72 h,750 nM
COc1cc(C(=O)c2nc(-c3cccc4[nH]ccc34)c[nH]2)cc2c1OC=CO2,M14,MTS,72 h,7.3 nM
COc1cc([C@@H]2c3cc4c(cc3[C@@H](O[C@@H]3O[C@@H]5CO[C@@H](C)O[C@H]5[C@H](O)[C@H]3O)[C@H]3COC(=O)[C@H]23)OCO4)cc(OC)c1O,HL-60,MTS,72 h,30 nM
COc1cccc2c1C(=O)c1c(O)c3c(c(O)c1C2=O)C[C@@](O)(C(=O)CO)C[C@@H]3O[C@H]1C[C@H](N)[C@H](O)[C@H](C)O1,SK-BR-3,MTT,24 h,54.4 µg/mL
Nc1ccccc1NC(=O)c1ccc(Cn2cnc3c(Nc4ccc(Br)cc4F)ncnc32)cc1,U-266,MTT,72 h,460 nM
C[C@H]1[C@H](C)CC[C@]2(C)CC[C@]3(C)C(=CC(=O)[C@@H]4[C@@]5(C)CC[C@@H](O)[C@](C)(C(=O)NCc6cn(-c7ccccc7)nn6)[C@@H]5CC[C@]43C)[C@H]12,HDF,MTT,24 h,181000 nM
COc1nnc2ccc(N3CCC(c4ccc(OCCN5CCN(C)C(=O)[C@H]5C)cc4)CC3)nn12,MP41,ATP luminescence,72 h,90.4 nM
COc1cc(C(=O)c2nc(-c3cccc4c3CCN4)c[nH]2)cc(OC)c1OC,M14,MTS,72 h,43.4 nM
CCS(=O)(=O)Nc1ccc(Oc2ccc(F)cc2F)c(-c2cn(C)c(=O)c3[nH]ccc23)c1,MP41,ATP luminescence,72 h,99.6 nM
COc1cc(C(=O)c2nc(-c3ccnc4[nH]ccc34)c[nH]2)cc(OC)c1OC,M14,MTS,72 h,15.8 nM
COc1ccc(Nc2ncnc3c2ncn3Cc2ccc(C(=O)Nc3ccccc3N)cc2)cc1,U-266,MTT,72 h,4210 nM
COc1cc([C@@H]2c3cc4c(cc3[C@H](O)[C@H]3COC(=O)[C@H]23)OCO4)cc(OC)c1OC,MP41,ATP luminescence,72 h,6.49 nM
COc1cc(C(=O)c2nc(-c3cccc4[nH]cnc34)c[nH]2)cc(OC)c1OC,M14,MTS,72 h,15.9 nM
